Experimental data published in ChEMBL document CHEMBL3585296, “Flavonoids from Perovskia atriplicifolia and Their in Vitro Displacement of the Respective Radioligands for Human Opioid and Cannabinoid Receptors” (J Nat Prod, 2015).

Columns and labels:
[1] = target: T1, Delta-type opioid receptor (Homo sapiens, UniProt P41143); test: Displacement of [3H]DPDPE from delta opioid receptor (unknown origin) transfected into HEK293 cells at 10 uM by microplate scintillation counting; format: cell-based
T1 sequence (P41143 whole entry): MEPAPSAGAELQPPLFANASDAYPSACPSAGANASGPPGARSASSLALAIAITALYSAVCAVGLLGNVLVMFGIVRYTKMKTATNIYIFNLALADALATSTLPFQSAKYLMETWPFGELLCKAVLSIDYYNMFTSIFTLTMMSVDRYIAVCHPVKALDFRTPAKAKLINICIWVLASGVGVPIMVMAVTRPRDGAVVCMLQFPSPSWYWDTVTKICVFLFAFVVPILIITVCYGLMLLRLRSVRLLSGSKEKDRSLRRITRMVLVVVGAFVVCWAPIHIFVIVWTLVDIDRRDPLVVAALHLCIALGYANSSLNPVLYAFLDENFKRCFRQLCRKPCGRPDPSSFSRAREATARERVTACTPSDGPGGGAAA
Outline: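 HEK293 cells stably expressing the δ opioid receptor were kept in DMEM with 0.2 mg/mL G418. Compound at 10 μM (triplicate dilutions) was incubated with 0.99 nM [3H]-DPDPE and 20 μg membrane for 60 min in 50 mM Tris-HCl, pH 7.4. Bound label was collected by GF/B filtration. Nonspecific binding was defined with 10 μM DPDPE. Results are given as % displacement.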

[2] = target: T1, Delta-type opioid receptor; test: Displacement of [3H]DPDPE from delta opioid receptor (unknown origin) transfected into HEK293 cells by microplate scintillation counting; format: cell-based
[3] = target: Cannabinoid receptor 1 (Homo sapiens) (UniProt P21554); test: Displacement of [3H]-CP55940 from human CB1 receptor transfected into HEK293 cells at 10 uM by microplate scintillation counting; format: cell-based
Chain of Cannabinoid receptor 1 (Homo sapiens) (P21554 whole entry): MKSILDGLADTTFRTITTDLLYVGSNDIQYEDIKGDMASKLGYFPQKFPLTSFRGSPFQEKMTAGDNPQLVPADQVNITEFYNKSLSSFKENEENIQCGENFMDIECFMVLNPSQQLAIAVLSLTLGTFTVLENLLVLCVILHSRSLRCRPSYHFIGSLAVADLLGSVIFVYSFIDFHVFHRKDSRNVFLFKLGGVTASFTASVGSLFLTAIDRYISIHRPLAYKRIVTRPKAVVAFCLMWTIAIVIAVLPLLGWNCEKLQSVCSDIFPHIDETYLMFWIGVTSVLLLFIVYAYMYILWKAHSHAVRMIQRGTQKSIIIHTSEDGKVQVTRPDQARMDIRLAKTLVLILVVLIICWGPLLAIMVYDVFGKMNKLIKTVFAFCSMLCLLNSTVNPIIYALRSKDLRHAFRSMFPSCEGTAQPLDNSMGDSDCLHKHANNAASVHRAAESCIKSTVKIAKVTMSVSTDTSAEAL
Outline: (§1)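 HEK293 cells stably expressing cloned human CB1 or CB2 were grown in DMEM/F-12 with 0.5 mg/mL G418. Membranes were made by sonication and differential centrifugation. Compound at 10 μM (independent triplicate dilutions) was incubated with [3H]-CP 55,940, at 1.6975 nM for CB1 or 1.959 nM for CB2. Membrane was 5 μg for CB1 or 1 μg for CB2. Incubation was 90 min at 37 °C in Tris/EDTA/NaCl/0.2% BSA, pH 7.4. Bound label was collected on GF/C filters. Nonspecific binding was defined with 10 μM CP-55,940. Results are given as % displacement.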

[4] = target: Cannabinoid receptor 2 (Homo sapiens) (UniProt P34972); test: Displacement of [3H]-CP55940 from human CB2 receptor transfected into HEK293 cells at 10 uM by microplate scintillation counting; format: cell-based; outline: as §1
Chain of Cannabinoid receptor 2 (Homo sapiens) (P34972 whole entry): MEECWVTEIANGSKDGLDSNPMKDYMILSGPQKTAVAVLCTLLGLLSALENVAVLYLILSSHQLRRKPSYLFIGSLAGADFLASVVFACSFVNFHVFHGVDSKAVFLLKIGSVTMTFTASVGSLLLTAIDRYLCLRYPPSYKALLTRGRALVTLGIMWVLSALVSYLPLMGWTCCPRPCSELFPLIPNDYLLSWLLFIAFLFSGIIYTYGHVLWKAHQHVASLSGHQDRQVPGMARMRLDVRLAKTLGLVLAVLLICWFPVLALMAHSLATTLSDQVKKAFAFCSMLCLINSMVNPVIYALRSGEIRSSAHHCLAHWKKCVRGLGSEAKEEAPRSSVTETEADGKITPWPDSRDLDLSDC

[5] = target: T1, Delta-type opioid receptor; test: Agonist activity at human delta opioid receptor transfected into HEK293 cells assessed as effect on [35S]-GTPgammaS binding at 300 uM; format: functional, cell-based
Outline: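 Modified GTPγ[35S] functional assay. Tested at 300 μM. Binding is expressed as percent of the maximal GTPγ[35S] binding given by the full agonist DPDPE.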

Activity [1] [%] | Ki [2] [µM] | Activity [3] [%] | Activity [4] [%] | Activity [5] [%] | SMILES
86 | 3.1 | 3 | 4.2 | 32 | COc1ccc(-c2cc(=O)c3c(O)c(OC)c(OC)cc3o2)cc1OC
19.9 |  | 0.3 | 12.5 |  | COc1ccc(-c2cc(=O)c3c(O)c(OC)c(O)cc3o2)cc1OC
79.9 | 8.4 | 19.3 | 13.5 | 48 | COc1ccc(-c2cc(=O)c3c(O)c(OC)c(O)cc3o2)cc1 [PECTOLINARIGENIN]
31.6 | > 26 | 1.7 | 8.3 | 88 | COc1ccc(-c2cc(=O)c3c(O)c(OC)c(OC)cc3o2)cc1 [SALVIGENIN]
